An excerpt weighted towards active compounds, which were near 1.8% of everything screened.
CXCR6 inh: CXCR6 receptor inhibitors, primary screen, cell-based, beta-arrestin, luminescence, CHO-K1 PathHunter, 1536-well; C-X-C chemokine receptor type 6 (Homo sapiens), O00574; 0.36% of 360,000 active; AID 602244, 2012; inhibition, % at 20 µM; in the data active = inhibition above about 34%, passing the limit was not always enough;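 note: antagonist mode with CXCL16 agonist at 10 nM final; 0% = 10 nM CXCL16 with DMSO and 100% = unstimulated wells without agonist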
Target sequence (O00574 whole entry, looked up): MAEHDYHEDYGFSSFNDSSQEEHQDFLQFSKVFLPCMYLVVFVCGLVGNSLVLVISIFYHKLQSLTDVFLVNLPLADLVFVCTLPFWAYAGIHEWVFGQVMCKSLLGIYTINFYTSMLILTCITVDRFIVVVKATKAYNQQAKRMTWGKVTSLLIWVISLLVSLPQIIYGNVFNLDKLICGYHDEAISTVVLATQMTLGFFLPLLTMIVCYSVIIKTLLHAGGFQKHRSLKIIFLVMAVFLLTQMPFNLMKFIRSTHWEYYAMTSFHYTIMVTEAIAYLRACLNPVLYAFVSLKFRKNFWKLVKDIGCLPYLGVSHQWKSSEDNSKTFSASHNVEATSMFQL
EBI2 block: EBI2 receptor antagonists, beta-arrestin recruitment, primary screen, cell-based, luminescence, 7a,25-OHC stimulation, uHTS; G-protein coupled receptor 183 (Homo sapiens), P32249; 7a,25-OHC stimulated; inhibition, % at 5 µM; 0.81% of 360,000 active; in the data active = inhibition above about 38%;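 note: enzyme fragment complementation signal reports receptor beta-arrestin coupling in cells; 0% = agonist plus DMSO wells and 100% = wells without agonist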
B2AR ag: beta2AR agonists driving receptor internalization, primary screen, cell-based, FAP fluorogen, flow cytometry; Beta-2 adrenergic receptor (Homo sapiens), P07550; Am2.2-beta2AR cells; response, % (no concentration beside the values); 0.43% of 340,000 active; AID 504454, 2011;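 active = response above a set limit, near 3 SD of response in nonfluorescent compounds, cut at about 42% in these data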
APJ agonist: agonists of human apelin receptor APJ, primary screen, CHO-K1 cells, PathHunter beta-arrestin, luminescence; P35414; 0% DMSO wells, 100% apelin; activation, % at 20 µM; 0.11% of 330,000 active;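 active = activation more than six SD over the plate average, tested at 20 µM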;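 note: 0% = DMSO alone and 100% = apelin-13 at 10 nM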
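Test system: CHO-K1 APJ beta-arrestin complementation cell line. Amount: cell density 1000 per well. Controls: DMSO negative, 10 nM Apelin-13 positive. Signal: luminescent beta-gal fragment complementation, chemiluminescent substrate. Read-out basis: agonist-driven arrestin binding to APJ. Timing: compound stimulation 90 min at 25 °C, detection 60 min.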
CCR6 antagonist: CCR6 receptor antagonists, primary screen, cell-based, CHO-K1, luminescence, beta-arrestin, uHTS. CHO-K1 CCR6 PathHunter beta-arrestin, CCL20-stimulated. 0.49% of 340,000 active. C-C chemokine receptor type 6 (Homo sapiens), P51684. inhibition, % at 20 µM. AID 493098, 2011;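 active = compounds whose inhibition of the agonist-driven luminescence signal at 20 µM reaches about 50%, limit read from the data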;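 note: cells stimulated with CCL20 at 14 nM final; plate controls were DMSO with CCL20 for no effect and DMSO without agonist for full effect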
APJ antag: antagonists of human apelin receptor APJ, primary screen, CHO-K1 cells, beta-arrestin complementation, luminescence | AID 2521, 2010 | inhibition, % at 20 µM | 0.32% of 330,000 active;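 active = inhibition above about 40% at 20 µM, limit read from the data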;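 note: cells challenged with 10 nM apelin-13 agonist together with compound; plate controls were apelin-13 plus DMSO wells for no effect and DMSO wells lacking apelin-13 for full effect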
B2AR ag CP1: beta2AR agonists via receptor internalization, confirmation, cell-based, FAP fluorogen, flow cytometry, single point, cherry pick 1; shares compounds with B2AR ag; Am2.2-beta2AR cells, FAP surface receptor; stronger effect = lower value; percent response (surface receptor), % at 10 µM; 25% of 1,100 active;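 active = surface receptor percent response at or below 58%, roughly 3 SD from nonfluorescent compounds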
FAP fluor counter: flagged in Am2.2 fluorescence counterscreen for beta-2AR agonists. 1,100 tested, under 10 active. Am2.2 cells, FAP fluorogen flow cytometry; stronger effect = lower value. shares compounds with B2AR ag. calls only at 10 µM. AID 588765;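 active = percent response below a set limit in fluorescence channel 1 and below 50% in channel 8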
* hit, by the source's call; i = inactive; nt = no result shown.

SMILES	CXCR6 inh	EBI2 block	B2AR ag	APJ agonist	CCR6 antagonist	APJ antag	B2AR ag CP1	FAP fluor counter
CC1CCN(S(=O)(=O)N2CCCC(C(=O)NCc3ccccc3Cl)C2)CC1 (configuration not stated)	-7	-3	2	1	12	9	nt	nt
CC(C)(C)c1ccc(C(=O)NCCCN2CCN(CCCNC(=O)c3ccc(C(C)(C)C)cc3)CC2)cc1	-3	7	49*	1	16	5	81	i
COC(=O)c1ccc(CSc2nc3cc(Cl)ccc3s2)o1	-5	0	-1	6	8	-34	nt	nt
COc1ccc(-n2c(Cc3cccn3C)nnc2SCC(=O)Nc2ccc(Cl)cc2)cc1	-4	34	-14	-1	11	-2	nt	nt
COc1ccc(-c2nn(-c3ccccc3)cc2C(=O)N2c3ccc(C)cc3C3CN(C)CCC32)cc1 (configuration not stated)	-5	4	70*	0	10	-8	90	i
O=C(Nc1cnn(Cc2c(Cl)cccc2Cl)c1)C(c1ccccc1)c1ccccc1	11	17	43*	-5	-8	-16	93	i
CN(C)c1ccc(CC(=O)N2CCCC(c3cc(C(=O)Nc4ccc(C(C)(C)C)cc4)no3)C2)cc1 (configuration not stated)	-9	15	nt	nt	nt	nt	nt	nt
Cc1c(C)c2cccnc2c2ncccc12	-12	-5	5	-2	-17	-17	nt	nt
CC(C)(C)C(=O)Nc1ccccc1N1CCN(c2ccc(F)cc2)CC1	6	-4	67*	0	8	7	105	i
Cc1oc2c(c1C(=O)O)C(=O)c1ccccc1C2=O	-18	-19	7	1	-20	-170	nt	nt
O=C(/C=C/c1ccco1)N1CCN(S(=O)(=O)c2cccs2)CC1	8	6	-6	-1	6	9	nt	nt
CC1CCCN(C(=O)COC(=O)c2ccc[nH]c2=O)C1 (configuration not stated)	4	-10	51*	-1	-3	-5	98	i
CC(C)(C)c1ccc(C(O)c2ncc(-c3cccc(F)c3)[nH]2)cc1 (configuration not stated)	-4	11	nt	nt	nt	nt	nt	nt
O=c1cc(S(=O)(=O)Cc2ccccc2)[nH]c(=O)[nH]1	4	1	1	nt	9	nt	nt	nt
COc1ccc(N=C/C=C2\C=C(c3ccccc3)OC(C)(C)O2)cc1	7	-5	29	-2	8	1	nt	nt
Cc1n[nH]c(C)c1NC(=O)CSc1nnnn1-c1cccc(F)c1	3	-8	11	-3	4	8	nt	nt
COc1ccc(S(=O)(=O)Nc2ccc3c(c2)C(=O)N([C@H](C)CO)C[C@H](C)[C@@H](CN(C)C(=O)Nc2c(C)noc2C)O3)cc1	-6	3	-6	-2	0	7	nt	nt
CCCCNc1c(CC(C)C)nc2nc(C)cc(C)n12	-4	-6	nt	nt	nt	nt	nt	nt
CNC[C@H](NC[C@@H](NCCCc1ccccc1)c1ccccc1)[C@H](C)O	-6	-2	55*	0	4	1	107	i
CCOc1ccc2nc(N3C(=O)CNC3=S)sc2c1	32	-17	3	-4	60*	13	104	i
CCN1C(c2ccccc2)=C(c2ccccc2)S/C1=C/C=C1\SC(=S)N(C)C1=O	-16	-5	5	nt	-74	nt	nt	nt

Assay outcomes as filed in PubChem.
